Test results as given in ChEMBL document CHEMBL3217531, “Potential Drug Abuse Therapeutics Derived from the Hallucinogenic Natural Product Salvinorin A” (Medchemcomm, 2011).
pEC50, pKi: −log10 of the molar value. Active and inactive are the calls of the source. No cut-off for these calls is given here.

Columns and labels:
[1] = molecular target: Delta-type opioid receptor (Homo sapiens, UniProt P41143); assay: Displacement of [3H]DADLE from human delta opioid receptor expressed in CHO cell membrane after 2 hrs by liquid scintillation counting analysis; type: cell membranes
Chain of Delta-type opioid receptor (P41143 whole entry): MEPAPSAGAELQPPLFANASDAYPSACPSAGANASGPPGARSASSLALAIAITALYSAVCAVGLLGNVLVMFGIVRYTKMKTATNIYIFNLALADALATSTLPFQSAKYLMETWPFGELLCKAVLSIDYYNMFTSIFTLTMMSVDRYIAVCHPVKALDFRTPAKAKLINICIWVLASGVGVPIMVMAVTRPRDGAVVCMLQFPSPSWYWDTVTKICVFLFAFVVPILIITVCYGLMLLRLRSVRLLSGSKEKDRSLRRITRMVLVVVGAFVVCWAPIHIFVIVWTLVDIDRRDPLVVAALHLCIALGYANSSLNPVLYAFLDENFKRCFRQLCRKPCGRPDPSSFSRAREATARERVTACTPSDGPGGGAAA

Mu-type opioid receptor = Mu-type opioid receptor (Homo sapiens, UniProt P35372); assay: Displacement of [3H]DAMGO from human mu opioid receptor expressed in CHO cell membrane after 2 hrs by liquid scintillation counting analysis; type: cell membranes
Chain of Mu-type opioid receptor (P35372 whole entry): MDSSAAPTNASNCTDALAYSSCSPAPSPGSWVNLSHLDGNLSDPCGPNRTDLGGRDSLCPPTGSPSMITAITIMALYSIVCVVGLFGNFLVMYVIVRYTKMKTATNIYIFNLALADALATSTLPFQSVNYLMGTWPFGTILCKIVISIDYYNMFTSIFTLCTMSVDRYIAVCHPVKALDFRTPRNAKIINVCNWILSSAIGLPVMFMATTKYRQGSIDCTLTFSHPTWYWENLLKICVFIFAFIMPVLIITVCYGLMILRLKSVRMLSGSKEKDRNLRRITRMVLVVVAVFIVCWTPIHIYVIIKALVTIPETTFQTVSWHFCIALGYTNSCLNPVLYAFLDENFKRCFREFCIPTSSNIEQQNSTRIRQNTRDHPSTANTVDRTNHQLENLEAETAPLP

[2] = molecular target: T1, Kappa-type opioid receptor (Homo sapiens, UniProt P41145); assay: Displacement of [3H]U69593 from human kappa opioid receptor expressed in CHO cell membrane after 2 hrs by scintillation counting analysis; type: cell membranes
T1 sequence (P41145 whole entry): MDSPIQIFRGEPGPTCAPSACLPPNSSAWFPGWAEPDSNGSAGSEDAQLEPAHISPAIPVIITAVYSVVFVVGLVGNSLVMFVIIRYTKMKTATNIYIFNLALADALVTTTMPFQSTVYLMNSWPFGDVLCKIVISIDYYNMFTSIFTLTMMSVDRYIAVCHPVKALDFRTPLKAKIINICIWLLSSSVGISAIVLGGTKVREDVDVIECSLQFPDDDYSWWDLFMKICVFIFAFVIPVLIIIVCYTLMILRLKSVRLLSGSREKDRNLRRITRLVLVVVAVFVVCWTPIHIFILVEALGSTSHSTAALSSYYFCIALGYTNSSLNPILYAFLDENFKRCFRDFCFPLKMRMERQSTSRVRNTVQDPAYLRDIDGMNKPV

[3] = molecular target: T1, Kappa-type opioid receptor; assay: Agonist activity at human kappa opioid receptor expressed in CHO cell membrane assessed as [35S]GTPgammaS binding after 3 hrs by liquid scintillation counting analysis relative to (-)-U50488H; type: functional, cell membranes
[4] = molecular target: T1, Kappa-type opioid receptor; assay: Agonist activity at human kappa opioid receptor expressed in CHO cell membrane by [35S]GTPgammaS binding assay; type: functional, cell membranes
[5] = molecular target: T1, Kappa-type opioid receptor; assay: Agonist activity at human kappa opioid receptor expressed in CHO cell membrane assessed as [35S]GTPgammaS binding after 3 hrs by liquid scintillation counting analysis; type: functional, cell membranes
Rattus norvegicus = assay: Antiaddiction activity in rat assessed as reduction in cocaine-induced drug seeking activity at 1 mg/kg, ip treated for 5 to 10 mins prior to priming injection of cocaine measured for 2 hrs; type: functional, organism-based; set-up: dose 1 mg/kg
Summary of the method: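 Rats trained on FR5 cocaine self-administration (0.5 mg kg⁻¹/infusion, paired light cue, 2 h sessions). Extinction with sterile heparinized saline until active lever responses <20 per 2 h session. Next day, IP vehicle (75% DMSO) or test dose 5–10 min before IP cocaine prime (20 mg kg⁻¹). Active lever responding recorded for 2 h. N = 6 at 1 mg kg⁻¹; mean ±SEM.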

SMILES	pKi [1]	pKi (Mu-type opioid receptor)	pKi [2]	Emax [3] [%]	pEC50 [4]	ED50 [5] [nM]	Activity (Rattus norvegicus)	pKi ([2]; cho)
CCO[C@H](CBr)O[C@H]1C[C@@H](C(=O)OC)[C@]2(C)CC[C@H]3C(=O)O[C@H](c4ccoc4)C[C@]3(C)[C@H]2C1=O	< 5.30	5.45	5.13					
CCO[C@@H](C)O[C@H]1C[C@@H](C(=O)OC)[C@]2(C)CC[C@H]3C(=O)O[C@H](c4ccoc4)C[C@]3(C)[C@H]2C1=O	< 5.30	6.11						
COCO[C@H]1C[C@@H](C(=O)OC)[C@]2(C)CC[C@H]3C(=O)O[C@H](C(=O)N4CCCCC4)C[C@]3(C)[C@H]2C1=O	< 5.52	< 5.52	7.23	113				
CCOC(=O)O[C@H]1C[C@@H](C(=O)OC)[C@]2(C)CC[C@H]3C(=O)O[C@H](c4ccoc4)C[C@]3(C)[C@H]2C1=O	< 5.00	< 5.00	6.77					
CCO[C@@H](CBr)O[C@H]1C[C@@H](C(=O)OC)[C@]2(C)CC[C@H]3C(=O)O[C@H](c4ccoc4)C[C@]3(C)[C@H]2C1=O	< 5.30	< 5.52	5.28					
COC(=O)[C@@H]1C[C@H](O[C@H]2CCCCO2)C(=O)[C@H]2[C@@]1(C)CC[C@H]1C(=O)O[C@H](c3ccoc3)C[C@]21C	< 5.00	< 5.00	6.52					
CCNC(=O)O[C@H]1C[C@@H](C(=O)OC)[C@]2(C)CC[C@H]3C(=O)O[C@H](c4ccoc4)C[C@]3(C)[C@H]2C1=O	< 5.00	5.81	< 5.00		< 6.00			
COC(=O)[C@@H]1C[C@H](O[C@@H]2CCCO2)C(=O)[C@H]2[C@@]1(C)CC[C@H]1C(=O)O[C@H](c3ccoc3)C[C@]21C	< 5.00	< 5.00	7.12	112		1220		
COC(=O)[C@@H]1C[C@H](O[C@H]2CCCO2)C(=O)[C@H]2[C@@]1(C)CC[C@H]1C(=O)O[C@H](c3ccoc3)C[C@]21C	< 5.00	< 5.00	7.09	103		690		
COC(=O)[C@@H]1C[C@H](O[C@@H]2CCCCO2)C(=O)[C@H]2[C@@]1(C)CC[C@H]1C(=O)O[C@H](c3ccoc3)C[C@]21C	< 5.00	< 5.00	8.21	109			Active	
COC(=O)[C@@H]1C[C@H](OC(C)=O)C(=O)[C@H]2[C@@]1(C)CC[C@H]1C(=O)O[C@H](C(=O)N3CCCCC3)C[C@]21C				85		5110		6.85
COC(=O)[C@@H]1C[C@H](OC=O)C(=O)[C@H]2[C@@]1(C)CC[C@H]1C(=O)O[C@H](c3ccoc3)C[C@]21C	< 5.00	< 5.00	7.39					
CCO[C@H](C)O[C@H]1C[C@@H](C(=O)OC)[C@]2(C)CC[C@H]3C(=O)O[C@H](c4ccoc4)C[C@]3(C)[C@H]2C1=O	< 5.30	< 5.24						
CCOCO[C@H]1C[C@@H](C(=O)OC)[C@]2(C)CC[C@H]3C(=O)O[C@H](c4ccoc4)C[C@]3(C)[C@H]2C1=O [SALVINORIN B ETHOXYMETHYL ETHER]	5.99	7.39	8.50	127				
